Data: ChEMBL document CHEMBL1914423, “New imidazo[2,1-b]thiazole derivatives: synthesis, in vitro anticancer evaluation, and in silico studies” (Eur J Med Chem, 2011)

Tests used:
Format in all cases: functional
[1] = system: NCI/ADR-RES; experiment: Anticancer activity against human NCI/ADR-RES cells assessed as cell growth at 10^-5 M after 48 hrs by SRB assay; conditions: read-out: Activity
[2] = system: NCI-H460; experiment: Anticancer activity against human NCI-H460 cells assessed as cell growth at 10^-5 M after 48 hrs by SRB assay; conditions: NCI-H460, 48 h, read-out: Activity
[3] = system: K562; experiment: Anticancer activity against human K562 cells assessed as cell growth at 10^-5 M after 48 hrs by SRB assay; conditions: K562, 48 h, read-out: Activity
In short: (§1)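 NCI-60 single-dose screen at one concentration. Cells grown in RPMI 1640 with 5% FBS and 2 mM L-glutamine, plated at 5000–40,000 cells/well, and pre-incubated 24 h at 37 °C in 5% CO2 before DMSO-dissolved drug was added. Cells fixed with TCA, SRB-stained, absorbance read at 515 nm. Percent growth calculated against time-zero and untreated control plates.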

[4] = system: A498; experiment: Anticancer activity against human A498 cells assessed as cell growth at 10^-5 M after 48 hrs by SRB assay; conditions: A498, 48 h, read-out: Activity; in short: as §1
[5] = system: 786-0; experiment: Anticancer activity against human 786-0 cells assessed as cell growth at 10^-5 M after 48 hrs by SRB assay; conditions: 786-0, 48 h, read-out: Activity; in short: as §1
[6] = system: PC-3; experiment: Anticancer activity against human PC3 cells assessed as cell growth at 10^-5 M after 48 hrs by SRB assay; conditions: PC-3, 48 h, read-out: Activity
[7] = system: DU-145; experiment: Anticancer activity against human DU145 cells assessed as cell growth at 10^-5 M after 48 hrs by SRB assay; conditions: DU-145, 48 h, read-out: Activity; in short: as §1
[8] = system: HOP-62; experiment: Anticancer activity against human HOP62 cells assessed as cell growth at 10^-5 M after 48 hrs by SRB assay; conditions: HOP-62, 48 h, read-out: Activity; in short: as §1
[9] = system: MDA-MB-468; experiment: Anticancer activity against human MDA-MB-468 cells assessed as cell growth at 10^-5 M after 48 hrs by SRB assay; conditions: MDA-MB-468, 48 h, read-out: Activity
[10] = system: SR; experiment: Anticancer activity against human SR cells assessed as cell growth at 10^-5 M after 48 hrs by SRB assay; conditions: read-out: Activity
In short: (§2)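 NCI-60 single-dose screen: cells in RPMI 1640 with 5% FBS and 2 mM L-glutamine, plated at 5000–40,000 cells/well by doubling time, and preincubated 24 h at 37 °C. Compound given at one concentration from DMSO stock. Cells TCA-fixed and SRB-stained, absorbance at 515 nm. Percent growth relative to time-zero and untreated controls; inhibition % = 100 − growth %.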

[11] = system: NCI-H226; experiment: Anticancer activity against human NCI-H226 cells assessed as cell growth at 10^-5 M after 48 hrs by SRB assay; conditions: NCI-H226, 48 h, read-out: Activity
[12] = system: SK-OV-3; experiment: Anticancer activity against human SKOV3 cells assessed as cell growth at 10^-5 M after 48 hrs by SRB assay; conditions: SK-OV-3, 48 h, read-out: Activity
[13] = system: MCF7; experiment: Anticancer activity against human MCF7 cells assessed as cell growth at 10^-5 M after 48 hrs by SRB assay; conditions: MCF7, 48 h, read-out: Activity; in short: as §1
[14] = system: OVCAR-8; experiment: Anticancer activity against human OVCAR8 cells assessed as cell growth at 10^-5 M after 48 hrs by SRB assay; conditions: OVCAR-8, 48 h, read-out: Activity
[15] = system: U-251; experiment: Anticancer activity against human U251 cells assessed as cell growth at 10^-5 M after 48 hrs by SRB assay; conditions: U-251, 48 h, read-out: Activity; in short: as §2
[16] = system: COLO 205; experiment: Anticancer activity against human COLO205 cells assessed as cell growth at 10^-5 M after 48 hrs by SRB assay; conditions: COLO 205, 48 h, read-out: Activity; in short: as §1
[17] = system: KM12; experiment: Anticancer activity against human KM12 cells assessed as cell growth at 10^-5 M after 48 hrs by SRB assay; conditions: KM12, 48 h, read-out: Activity; in short: as §1
[18] = system: SK-MEL-5; experiment: Anticancer activity against human SK-MEL-5 cells assessed as cell growth at 10^-5 M after 48 hrs by SRB assay; conditions: SK-MEL-5, 48 h, read-out: Activity
[19] = system: HCT-15; experiment: Anticancer activity against human HCT15 cells assessed as cell growth at 10^-5 M after 48 hrs by SRB assay; conditions: HCT-15, 48 h, read-out: Activity; in short: as §1
[20] = system: SF-268; experiment: Anticancer activity against human SF268 cells assessed as cell growth at 10^-5 M after 48 hrs by SRB assay; conditions: SF-268, 48 h, read-out: Activity
[21] = system: LOX IMVI; experiment: Anticancer activity against human LOXIMVI cells assessed as cell growth at 10^-5 M after 48 hrs by SRB assay; conditions: read-out: Activity; in short: as §1
[22] = system: OVCAR-5; experiment: Anticancer activity against human OVCAR5 cells assessed as cell growth at 10^-5 M after 48 hrs by SRB assay; conditions: OVCAR-5, 48 h, read-out: Activity
[23] = system: HOP-92; experiment: Anticancer activity against human HOP92 cells assessed as cell growth at 10^-5 M after 48 hrs by SRB assay; conditions: HOP-92, 48 h, read-out: Activity; in short: as §1
[24] = system: CCRF-CEM; experiment: Anticancer activity against human CCRF-CEM cells assessed as cell growth at 10^-5 M after 48 hrs by SRB assay; conditions: read-out: Activity; in short: as §1
[25] = system: SNB-19; experiment: Anticancer activity against human SNB19 cells assessed as cell growth at 10^-5 M after 48 hrs by SRB assay; conditions: SNB-19, 48 h, read-out: Activity
[26] = system: NCI-H23; experiment: Anticancer activity against human NCI-H23 cells assessed as cell growth at 10^-5 M after 48 hrs by SRB assay; conditions: NCI-H23, 48 h, read-out: Activity
[27] = system: A549; experiment: Anticancer activity against human A549 cells assessed as cell growth at 10^-5 M after 48 hrs by SRB assay; conditions: A549, 48 h, read-out: Activity; in short: as §1
[28] = system: SNB-75; experiment: Anticancer activity against human SNB75 cells assessed as cell growth at 10^-5 M after 48 hrs by SRB assay; conditions: SNB-75, 48 h, read-out: Activity; in short: as §2
[29] = system: SF-295; experiment: Anticancer activity against human SF295 cells assessed as cell growth at 10^-5 M after 48 hrs by SRB assay; conditions: SF-295, 48 h, read-out: Activity
[30] = system: EKVX; experiment: Anticancer activity against human EKVX cells assessed as cell growth at 10^-5 M after 48 hrs by SRB assay; conditions: read-out: Activity; in short: as §1

| Structure (SMILES) | growth at 10 µM [1] [%] | growth at 10 µM [2] [%] | growth at 10 µM [3] [%] | growth at 10 µM [4] [%] | growth at 10 µM [5] [%] | growth at 10 µM [6] [%] | growth at 10 µM [7] [%] | growth at 10 µM [8] [%] | growth at 10 µM [9] [%] | growth at 10 µM [10] [%] | growth at 10 µM [11] [%] | growth at 10 µM [12] [%] | growth at 10 µM [13] [%] | growth at 10 µM [14] [%] | growth at 10 µM [15] [%] | growth at 10 µM [16] [%] | growth at 10 µM [17] [%] | growth at 10 µM [18] [%] | growth at 10 µM [19] [%] | growth at 10 µM [20] [%] | other results |
| --- | --- | --- | --- | --- | --- | --- | --- | --- | --- | --- | --- | --- | --- | --- | --- | --- | --- | --- | --- | --- | --- |
| COc1cccc(-c2nc3sccn3c2-c2ccnc(NCCNC(=O)c3ccccc3)n2)c1 | 70.5 | 84.9 | 67.5 | 66.3 | 78.4 | 79.7 | 100 | 111 | 79.4 | 79.8 | 79.3 | 88.5 | 81.7 | 62.5 | 102 | 51.8 | 87.8 | 55.3 | 81.9 | 92.7 | growth at 10 µM [21]: 54.8%; growth at 10 µM [22]: 99.1%; growth at 10 µM [23]: 77.8%; growth at 10 µM [24]: 52.5%; growth at 10 µM [25]: 110%; growth at 10 µM [26]: 87.3%; growth at 10 µM [27]: 75.3%; growth at 10 µM [28]: 92.6%; growth at 10 µM [29]: 85.4%; growth at 10 µM [30]: 106% |
| O=C(NCCNc1nccc(-c2c(-c3cccc(O)c3)nc3sccn23)n1)c1cc(N2CCOCC2)cc(C(F)(F)F)c1 | 103 | 96.2 | 70.7 | 92.8 | 86.6 | 78.2 | 110 | 136 | 94.8 | 97.3 | 106 | 94 | 85.4 | 78.1 | 105 | 32.7 | 97.3 | 58.4 | 92 | 102 | growth at 10 µM [21]: 52.3%; growth at 10 µM [22]: 101%; growth at 10 µM [23]: 87.7%; growth at 10 µM [24]: 52.9%; growth at 10 µM [25]: 125%; growth at 10 µM [26]: 106%; growth at 10 µM [27]: 88.6%; growth at 10 µM [28]: 83.2%; growth at 10 µM [29]: 84.4%; growth at 10 µM [30]: 88.6% |
| COc1cccc(-c2nc3sccn3c2-c2ccnc(NCCNC(=O)c3ccc(N4CCOCC4)c(C(F)(F)F)c3)n2)c1 | 69.6 | 77.7 | 32.6 | 64.6 | 71.5 | 60.8 | 111 | 99.4 | 90.5 | 76.7 | 85.4 | 82.8 | 90.9 | 62.4 | 87.2 | 69 | 76.2 | 57.2 | 66.6 | 89.7 | growth at 10 µM [21]: 73.5%; growth at 10 µM [22]: 96.9%; growth at 10 µM [23]: 85.1%; growth at 10 µM [24]: 54.6%; growth at 10 µM [25]: 105%; growth at 10 µM [26]: 102%; growth at 10 µM [27]: 76.2%; growth at 10 µM [28]: 82.5%; growth at 10 µM [29]: 69.2%; growth at 10 µM [30]: 74.1% |
| COc1cccc(-c2nc3sccn3c2-c2ccnc(NCCNC(=O)Nc3ccccc3)n2)c1 | 96.1 | 115 | 99.4 | 103 | 96.8 | 84.2 | 102 | 129 | 101 | 93.1 | 109 | 99 | 96.2 | 74.7 | 108 | 100 | 92 | 81.9 | 87.8 | 103 | growth at 10 µM [21]: 102%; growth at 10 µM [22]: 126%; growth at 10 µM [23]: 70.9%; growth at 10 µM [24]: 44.4%; growth at 10 µM [25]: 103%; growth at 10 µM [26]: 111%; growth at 10 µM [27]: 101%; growth at 10 µM [28]: 90.8%; growth at 10 µM [29]: 110%; growth at 10 µM [30]: 113% |
